# Experimental data reported in paper PMC4134498 (British Journal of Cancer, 2014).
# Tests used:
# [1] = system: platinum-sensitive, relapsed, high-grade serous ovarian cancer; conditions: olaparib maintenance, ref Ledermann et al, 2012, cited from earlier work
# [2] = system: advanced solid tumours; assay: Preliminary efficacy: best objective response, RECIST v1.0; type: in vivo, patients
# How it was run: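 Patients with advanced solid tumours took oral PARP inhibitor capsules bid, 50–400 mg, on days 1–7 (intermittent) or days 1–28 (continuous) of 28-day cycles, plus liposomal anthracycline 40 mg m−2 on day 1, for up to 6 combination cycles. Site investigators scored objective response by RECIST v1.0. Analyses ran by tumour type and gBRCA status, and for ovarian cancer by platinum sensitivity (progression-free interval ⩾6 months), retrospectively.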
# [3] = ovarian cancer patients, all cohorts + PLD 40 mg m^−2, Total (n=26)
# [4] = ovarian cancer patients, olaparib 50 mg bid 7 day + PLD 40 mg m^−2 (n=3)
# [5] = ovarian cancer patients, olaparib 100 mg bid 7 day + PLD 40 mg m^−2 (n=2)
# [6] = ovarian cancer patients, olaparib 100 mg bid 28 day + PLD 40 mg m^−2 (n=2)
# [7] = ovarian cancer patients, olaparib 200 mg bid 7 day + PLD 40 mg m^−2 (n=2)
# [8] = ovarian cancer patients, olaparib 200 mg bid 28 day + PLD 40 mg m^−2 (n=3)
# [9] = ovarian cancer patients, olaparib 400 mg bid 7 day + PLD 40 mg m^−2 (n=8)
# [10] = ovarian cancer patients, olaparib 400 mg bid 28 day + PLD 40 mg m^−2 (n=8)
# [11] = overall population, all cohorts + PLD 40 mg m^−2, Total (n=42)
# [12] = overall population, olaparib 50 mg bid 7 day + PLD 40 mg m^−2 (n=3)
# [13] = overall population, olaparib 100 mg bid 7 day + PLD 40 mg m^−2 (n=3)
# [14] = overall population, olaparib 100 mg bid 28 day + PLD 40 mg m^−2 (n=4)
# [15] = overall population, olaparib 200 mg bid 7 day + PLD 40 mg m^−2 (n=3)
# [16] = overall population, olaparib 200 mg bid 28 day + PLD 40 mg m^−2 (n=7)
# [17] = overall population, olaparib 400 mg bid 7 day + PLD 40 mg m^−2 (n=12)
# [18] = overall population, olaparib 400 mg bid 28 day + PLD 40 mg m^−2 (n=12)
smiles,measurement,setting,value
O=C(c1cc(Cc2n[nH]c(=O)c3ccccc23)ccc1F)N1CCN(C(=O)C2CC2)CC1 [olaparib],PFS hazard ratio vs placebo,"[1]; 95% CI, 0.25–0.49, P<0.00001",0.35
same,median PFS,[1],8.4 months
same,patients with antitumour activity,[2]; continuous olaparib schedule + PLD,7 out of 23
same,patients with antitumour activity,[2]; intermittent olaparib schedule + PLD,7 out of 21
same,"ORR, platinum-resistant ovarian patients with a gBRCA mutation",[2]; olaparib + PLD,50%
same,"ORR, platinum-sensitive ovarian patients with a gBRCA mutation",[2]; olaparib + PLD,67%
same,"ORR, platinum-sensitive ovarian patients with wild type or unknown gBRCA mutation status",[2]; olaparib + PLD,100%
same,"objective responses, evaluable patients with breast cancer",[2]; olaparib + PLD,8%
same,"response rate, platinum-resistant ovarian patients",[2]; olaparib + PLD,25%
same,"response rate, platinum-sensitive ovarian patients",[2]; olaparib + PLD,71%
same,"ORR, ovarian cancer subgroup","[2]; olaparib + PLD, 13 out of 26",50%
same,"ORR, overall population","[2]; olaparib + PLD, 14 out of 42",33%
same,Ovarian cancer patients with a complete or partial objective response,"[2]; olaparib + PLD, Platinum resistant, gBRCA Unknown",0/6
same,Ovarian cancer patients with a complete or partial objective response,"[2]; olaparib + PLD, Platinum resistant, gBRCAm",3/6
same,Ovarian cancer patients with a complete or partial objective response,"[2]; olaparib + PLD, Platinum sensitive, gBRCA Unknown",1/1
same,Ovarian cancer patients with a complete or partial objective response,"[2]; olaparib + PLD, Platinum sensitive, gBRCAm",8/12
same,Ovarian cancer patients with a complete or partial objective response,"[2]; olaparib + PLD, Platinum sensitive, gBRCAwt",1/1
same,"response, gBRCA-mutated patients in the ovarian subgroup","[2]; olaparib + PLD, eleven patients",61%
same,"partial response (PR), evaluable patients","[2]; olaparib + PLD, overall, 11 patients",26%
same,"complete response (CR), evaluable patients","[2]; olaparib + PLD, overall, three patients",7%
same,"Best objective response: Complete response, patients",[2]; [3],3 (12) n (%)
same,"Best objective response: Partial response, patients",[2]; [3],10 (38) n (%)
same,"Best objective response: Progressive disease, patients",[2]; [3],5 (19) n (%)
same,"Best objective response: Stable disease, patients",[2]; [3],8 (31) n (%)
same,"Best objective response: Complete response, patients",[2]; [4],1 n
same,"Best objective response: Partial response, patients",[2]; [4],1 n
same,"Best objective response: Progressive disease, patients",[2]; [4],0 n
same,"Best objective response: Stable disease, patients",[2]; [4],1 n
same,"Best objective response: Complete response, patients",[2]; [5],0 n
same,"Best objective response: Partial response, patients",[2]; [5],1 n
same,"Best objective response: Progressive disease, patients",[2]; [5],1 n
same,"Best objective response: Stable disease, patients",[2]; [5],0 n
same,"Best objective response: Complete response, patients",[2]; [6],0 n
same,"Best objective response: Partial response, patients",[2]; [6],0 n
same,"Best objective response: Progressive disease, patients",[2]; [6],1 n
same,"Best objective response: Stable disease, patients",[2]; [6],0 n
same,"Best objective response: Complete response, patients",[2]; [7],0 n
same,"Best objective response: Partial response, patients",[2]; [7],1 n
same,"Best objective response: Progressive disease, patients",[2]; [7],0 n
same,"Best objective response: Stable disease, patients",[2]; [7],1 n
same,"Best objective response: Complete response, patients",[2]; [8],0 n
same,"Best objective response: Partial response, patients",[2]; [8],1 n
same,"Best objective response: Progressive disease, patients",[2]; [8],0 n
same,"Best objective response: Stable disease, patients",[2]; [8],1 n
same,"Best objective response: Complete response, patients",[2]; [9],1 n
same,"Best objective response: Partial response, patients",[2]; [9],2 n
same,"Best objective response: Progressive disease, patients",[2]; [9],1 n
same,"Best objective response: Stable disease, patients",[2]; [9],4 n
same,"Best objective response: Complete response, patients",[2]; [10],1 n
same,"Best objective response: Partial response, patients",[2]; [10],4 n
same,"Best objective response: Progressive disease, patients",[2]; [10],2 n
same,"Best objective response: Stable disease, patients",[2]; [10],1 n
same,"Best objective response: Complete response, patients",[2]; [11],3 (7) n (%)
same,"Best objective response: Not evaluable/unknown, patients",[2]; [11],2 (5) n (%)
same,"Best objective response: Partial response, patients",[2]; [11],11 (26) n (%)
same,"Best objective response: Progressive disease, patients",[2]; [11],13 (31) n (%)
same,"Best objective response: Stable disease, patients",[2]; [11],13 (31) n (%)
same,"Best objective response: Complete response, patients",[2]; [12],1 n
same,"Best objective response: Not evaluable/unknown, patients",[2]; [12],0 n
same,"Best objective response: Partial response, patients",[2]; [12],1 n
same,"Best objective response: Progressive disease, patients",[2]; [12],0 n
same,"Best objective response: Stable disease, patients",[2]; [12],1 n
same,"Best objective response: Complete response, patients",[2]; [13],0 n
same,"Best objective response: Not evaluable/unknown, patients",[2]; [13],0 n
same,"Best objective response: Partial response, patients",[2]; [13],1 n
same,"Best objective response: Progressive disease, patients",[2]; [13],1 n
same,"Best objective response: Stable disease, patients",[2]; [13],1 n
same,"Best objective response: Complete response, patients",[2]; [14],0 n
same,"Best objective response: Not evaluable/unknown, patients",[2]; [14],0 n
same,"Best objective response: Partial response, patients",[2]; [14],0 n
same,"Best objective response: Progressive disease, patients",[2]; [14],2 n
same,"Best objective response: Stable disease, patients",[2]; [14],1 n
same,"Best objective response: Complete response, patients",[2]; [15],0 n
same,"Best objective response: Not evaluable/unknown, patients",[2]; [15],0 n
same,"Best objective response: Partial response, patients",[2]; [15],1 n
same,"Best objective response: Progressive disease, patients",[2]; [15],1 n
same,"Best objective response: Stable disease, patients",[2]; [15],1 n
same,"Best objective response: Complete response, patients",[2]; [16],0 n
same,"Best objective response: Not evaluable/unknown, patients",[2]; [16],1 n
same,"Best objective response: Partial response, patients",[2]; [16],1 n
same,"Best objective response: Progressive disease, patients",[2]; [16],2 n
same,"Best objective response: Stable disease, patients",[2]; [16],2 n
same,"Best objective response: Complete response, patients",[2]; [17],1 n
same,"Best objective response: Not evaluable/unknown, patients",[2]; [17],1 n
same,"Best objective response: Partial response, patients",[2]; [17],2 n
same,"Best objective response: Progressive disease, patients",[2]; [17],3 n
same,"Best objective response: Stable disease, patients",[2]; [17],5 n
same,"Best objective response: Complete response, patients",[2]; [18],1 n
same,"Best objective response: Not evaluable/unknown, patients",[2]; [18],0 n
same,"Best objective response: Partial response, patients",[2]; [18],5 n
same,"Best objective response: Progressive disease, patients",[2]; [18],4 n
same,"Best objective response: Stable disease, patients",[2]; [18],2 n
